HSF-1 act: increases HSF-1 driven luciferase reporter signal | NIH3T3-HGL HSF-1 luciferase reporter, MG132, 8 h; 100% = twice DMSO control signal | activation, % at 9 µM | 300,000 compounds, 1.7% hits;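 active = mean replicate activation of at least 50% with a set share of replicates each reaching 50%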;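 note: 0% = median of the neutral control wells and 100% = twice that signal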
PHOSPHO1 block: inhibitors of human PHOSPHO1 phosphatase. 290,000 compounds, 1.1% hits. inhibition, % at 13.3 µM. Q8TCT1. recombinant PHOSPHO1, absorbance phosphatase assay; in the data active = inhibition above about 60%
Target sequence (Q8TCT1 whole entry, looked up): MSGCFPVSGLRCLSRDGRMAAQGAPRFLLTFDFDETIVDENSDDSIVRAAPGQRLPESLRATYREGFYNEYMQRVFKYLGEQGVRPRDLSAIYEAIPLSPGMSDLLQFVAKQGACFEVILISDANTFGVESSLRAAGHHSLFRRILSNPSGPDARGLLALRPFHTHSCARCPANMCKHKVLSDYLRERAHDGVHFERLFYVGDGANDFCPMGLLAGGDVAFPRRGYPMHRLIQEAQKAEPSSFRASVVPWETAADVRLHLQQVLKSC
ALR inh: blocks human ALR sulfhydryl oxidase activity. P55789. purified ALR, DTT oxidation, H2O2 HRP-luminol luminescence. inhibition, % (no concentration beside the values). 290,000 compounds, 3.8% hits;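 active = mean replicate inhibition above about 79%, with every replicate also reaching it, limit read from the data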
Target sequence (P55789 whole entry, looked up): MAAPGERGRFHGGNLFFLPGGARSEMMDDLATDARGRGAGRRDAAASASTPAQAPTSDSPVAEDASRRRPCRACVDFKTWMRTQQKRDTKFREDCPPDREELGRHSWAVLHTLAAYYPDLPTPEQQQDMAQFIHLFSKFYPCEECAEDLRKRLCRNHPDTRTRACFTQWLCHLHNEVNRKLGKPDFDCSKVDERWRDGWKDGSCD
AI-2 QS mod: Vibrio harveyi AI-2 quorum sensing modulation; AID 2094; activity change, % at 7.5 µM; 300,000 compounds, 0.4% hits; Vibrio harveyi JMH597 AI-2 luminescence/OD600 ratio, 9 h; stronger effect = lower value; strain lacks LuxN and CqsS sensors; 0 = neutral-control median; in the data active = activity change below about -75%, passing the limit was not always enough;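 note: luminescence divided by OD600 gain over 9 h not by final OD600 alone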
HCV core dimer: HCV core protein dimerization inhibition; TR-FRET GST/Flag-core106 dimerization, 1536-well; AID 1899; 300,000 compounds, 0.33% hits; inhibition, % at 5 µM;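 active = inhibition above the mean of all tested compounds plus 3 SD, set per screening campaign, cut at about 45% in these data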
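Material: GST/Flag-tagged HCV core106 proteins. Incubation: 4 h, 22.5 °C incubation. Read-out basis: inhibition (%) from 671 over 617 nm ratio. Measured by: TR-FRET, excitation 340 nm, emission 617 and 671 nm.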
HSF1 inhib: HSF1 inhibition; NIH3T3-HGL HSE-luciferase, MG132-induced, luminescence 8 h; stronger effect = lower value; activity change, negative = inhibition, % at 7.5 µM (by protocol); 300,000 compounds, 0.77% hits;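 active = more than half of replicate wells show activity change below -50%, luminescence cut by over half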;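 note: luciferase reports HSF-1 transcriptional activity via heat shock element; 0% = median of DMSO wells and -100% = zero luminescence signal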
Active calls of the source: *; ? = inconclusive; · = not tested or not shown. In the library only some 6.8% were active in any assay of this set; here they are far more common.

SMILES | HSF-1 act | PHOSPHO1 block | ALR inh | AI-2 QS mod | HCV core dimer | HSF1 inhib
COc1cccc(-c2nnc(SCC(=O)N3CCCc4ccccc43)o2)c1 | 12.6 | 27.8 | 87.4* | 30.8 | 3.0 | 1.4
CC(C)(C)c1ccc(/C=C(\C#N)C(=O)NCCN2CCOCC2)cc1 | 0.7 | 28.8 | · | 24.8 | -2.5 | 6.0
CCOC(=O)c1ccc2[nH]c3c(c2c1)CCCC3O (configuration not stated) | 20.3 | 27.9 | -2.4 | 39.1 | 0.5 | 9.6
c1ccc(Nc2ccccc2Nc2ccccn2)nc1 | 37.2 | 6.3 | 88.7* | -4.4 | -8.0 | 9.8
COC(=O)CNC(=O)Cn1ccc2ccccc2c1=O | -38.7 | 13.5 | -14.5 | 26.7 | -2.4 | -25.6
O=S(=O)(NC1CCCCC1Nc1ccc(Cl)cc1)c1ccccc1 (configuration not stated) | 12.5 | -11.4 | ? | 15.9 | -1.9 | 6.7
COc1cccc(-c2nc(CS(=O)(=O)CC(=O)Nc3ccccc3Cl)c(C)o2)c1 | -17.0 | 8.9 | 87.5* | 10.9 | -2.6 | 1.0
CCC1NC(=S)NC(C)=C1C(=O)c1ccccc1 (configuration not stated) | -1.1 | -7.7 | -5.6 | 7.8 | -6.0 | -1.8
COc1cc(Nc2c3c(nc4ccccc24)CCCC3)cc(OC)c1OC | 35.0 | -9.7 | 98.4* | 13.2 | 7.8 | 26.4
O=C(c1ccco1)N1CCN(c2ncnc3c(-c4ccccc4)nsc23)CC1 | 50.9* | 8.5 | 5.1 | 13.4 | 28.5 | 27.5
COC(=O)CCCCC1SCC(NC(=O)c2ccccc2)C1=O (configuration not stated) | 23.3 | 16.1 | · | 20.9 | -5.8 | 7.2
COc1cccc(NS(=O)(=O)c2ccc3c(c2)NC(=O)C(C)S3)c1 (configuration not stated) | 2.6 | 3.8 | 15.3 | 18.3 | 7.8 | -0.9
COc1cccc(-c2nc(CS(=O)(=O)CC(=O)Nc3ccccc3Br)c(C)o2)c1 | 16.6 | 17.1 | 93.7* | 8.9 | 4.3 | -1.2
CC1CCCCN1C(=S)NCCc1ccccc1 (configuration not stated) | 25.3 | 88.1* | -14.2 | 5.7 | -3.4 | 12.6
CCc1ccc(OCCNC(=O)c2cccs2)cc1 | 20.0 | 7.8 | -3.2 | -78.9* | 1.7 | 6.8
CS(=O)(=O)N1CCCC(C(=O)N2CCN(c3cccc(Cl)c3)CC2)C1 (configuration not stated) | 9.7 | 10.5 | 5.8 | 12.1 | 0.9 | 0.5
COCCCNC(=O)C(=O)C1C(=O)Nc2ccccc21 (configuration not stated) | 3.7 | 31.7 | 33.3 | 39.6 | -3.7 | -8.0
CN1CCN(S(=O)(=O)c2ccc(N3CCN(c4ccc(O)cc4)CC3)c([N+](=O)[O-])c2)CC1 | 2.2 | · | 98.0* | 16.3 | 7.3 | -6.7
Cc1ccc(S(=O)(=O)Nc2ccc(S(=O)(=O)NC(C)(C)C)cc2)cc1 | 6.3 | -7.1 | -20.1 | 1.0 | 0.3 | -9.2
COc1cc(C(=O)NCC(c2cccnc2)N2CCN(c3ccccc3)CC2)cc(OC)c1OC (configuration not stated) | -21.8 | 6.3 | 98.5* | 16.2 | 21.9 | -5.8
COc1cccc(/C=N/n2c(-c3cc(C)[nH]n3)n[nH]c2=S)c1OC | 20.2 | -56.9 | 96.5* | 4.7 | -2.1 | 6.6
CC(C)(C)OC(=O)NNC(=O)c1cccs1 | 2.3 | -28.8 | 5.3 | 11.0 | 0.3 | 5.7
COCCNC(=O)c1nc2ccccc2s1 | -0.5 | -5.8 | -1.9 | 11.5 | -12.4 | 7.0
Cc1ccc(S(=O)(=O)N2CCCCC2)cc1NC(=O)c1ccc2c(c1)OCO2 | 68.6* | 11.6 | -2.8 | 5.0 | -1.4 | 25.6
Cn1c(C(=O)N2CCc3ccccc3C2)cc2oc3ccccc3c21 | 65.9* | -5.8 | -4.4 | 24.5 | 11.1 | 41.5
Cc1ccc(S(=O)(=O)NCCC(=O)N2CCC(C(N)=O)CC2)cc1C | -4.3 | · | 2.0 | 24.4 | -2.1 | -5.8
CCOc1ccccc1CN1CCN(Cc2nc3c(s2)CCCC3)CC1CCO (configuration not stated) | · | -26.1 | -18.2 | 8.6 | -8.5 | ·
O=C(CSc1ccc2ccccc2c1)N1CCN(c2ccc(O)cc2)CC1 | · | 6.2 | 98.5* | 18.5 | 0.9 | ·

From PubChem BioAssay
